Data set [1] can be described thus: (§1) Cytotoxicity against human HuH7 cells after 3 days by MTT assay. It is filed as cell-based, Huh-7. The following applies: human, HuH7 cells. The essentials: (§2)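 Huh7 cells (2.5 × 10^4 per well) adhered overnight. Confluent monolayers washed, then treated with compound (final 100–0.01 μM) or DMSO control for 3 days at 37°C. Viability by MTT, absorbance 570 nm, expressed relative to DMSO-treated cells.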
Background: Formazan colour is commonly taken as a measure of viable cells.

Data set [2] relates to West Nile virus. As to the kind of experiment: Antiviral activity against West Nile virus infected in human HuH7 cells incubated for 4 days by crystal violet staining based plaque reduction assay. The data set is classed as functional, organism-based. To be noted: Huh-7, 96 h. A digest of the protocol:
(§3)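 Huh7 cells (2.5 × 10^5 per well, overnight) infected with lineage 2 WNV at MOI 0.1 for 1 h at 37°C, washed, then compound added in 10-fold dilutions (final 100–0.01 μM) with DMSO as virus control. Agarose overlay, 4 days at 37°C, methanol fixation, crystal violet staining. PFU relative to DMSO; IC50 by exponential fit at 50% PFU. Duplicates, repeated at least twice.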
Background: Plaques are areas of infected cells; plaque reduction assays count them against a control.

In data set [3] the target is T1, ATP-dependent RNA helicase DDX3X (Homo sapiens, UniProt O00571). Put plainly: Inhibition of full length His-tagged human DDX3X expressed in Escherichia coli assessed as reduction in DDX3X helicase activity using FAM-labeled double stranded RNA as substrate after 40 mins by FRET assay relative to control. A digest of the protocol: (§4)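 Recombinant His-tagged full-length DDX3X expressed in E. coli, Ni-NTA purified. Unwinding of FAM-labelled dsRNA, with capture strand at 100 nM, in Tris-HCl pH 8, 70 mM KCl, 2 mM MgCl2, 2 mM DTT, 2 mM ATP. Started with DDX3X, 37°C, 40 min, fluorescence read every 30 s. Initial slope gives unwinding rate; IC50 by nonlinear regression of triplicates.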

Data set [4] is described as follows: Metabolic stability in human liver microsomes at 50 uM after 60 mins in presence of NADPH-generating system by LC-UV-MS analysis. It is filed as ADME, Microsome. The following applies: read-out: Stability. The essentials: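 Compound at 50 μM final (DMSO ≤2%) incubated with human liver microsomes (0.2 mg/mL) and NADPH-generating system in 125 mM phosphate buffer pH 7.4, 37 °C, 60 min. Remaining compound measured by LC-ESI-MS in positive ion mode, with UV at 280 nm.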
On the technique in general: Microsomes from liver hold many membrane-bound enzymes, among them those of drug oxidation.

For data set [5], the target named is T2, ATP-dependent RNA helicase DDX1 (Homo sapiens, UniProt Q92499).
T2 sequence (Q92499 whole entry): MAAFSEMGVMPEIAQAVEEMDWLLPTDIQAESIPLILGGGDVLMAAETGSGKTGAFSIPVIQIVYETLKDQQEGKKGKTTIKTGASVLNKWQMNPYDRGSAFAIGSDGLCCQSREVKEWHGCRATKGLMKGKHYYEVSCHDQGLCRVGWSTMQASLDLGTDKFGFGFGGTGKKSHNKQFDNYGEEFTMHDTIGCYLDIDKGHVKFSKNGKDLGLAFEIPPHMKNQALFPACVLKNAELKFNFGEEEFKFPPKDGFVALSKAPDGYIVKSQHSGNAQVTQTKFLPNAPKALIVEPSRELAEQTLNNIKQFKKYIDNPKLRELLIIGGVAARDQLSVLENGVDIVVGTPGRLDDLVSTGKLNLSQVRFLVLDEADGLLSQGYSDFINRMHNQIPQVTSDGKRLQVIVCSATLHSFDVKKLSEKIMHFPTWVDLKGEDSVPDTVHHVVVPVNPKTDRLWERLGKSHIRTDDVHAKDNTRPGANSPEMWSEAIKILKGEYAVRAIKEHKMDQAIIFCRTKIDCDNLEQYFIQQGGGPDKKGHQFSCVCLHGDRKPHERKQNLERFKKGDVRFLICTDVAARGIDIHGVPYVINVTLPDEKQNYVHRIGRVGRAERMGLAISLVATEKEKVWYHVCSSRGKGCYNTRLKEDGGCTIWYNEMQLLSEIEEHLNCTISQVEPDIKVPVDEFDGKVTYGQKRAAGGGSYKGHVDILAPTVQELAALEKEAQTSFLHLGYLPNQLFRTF
Put plainly: Inhibition of human DDX1 helicase activity.

Data set [6] in a line: Apparent permeability of the compound by PAMPA. The data set is classed as ADME. The essentials: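 PAMPA: 0.5 mM donor solution in pH 7.4 phosphate buffer, diluted from 1 mM DMSO stock. Filter coated with 1% phosphatidylcholine in dodecane; acceptor 50% DMSO in buffer. Incubated 5 h at room temperature with shaking. Donor and acceptor quantified by LC-UV at 280 nm and Papp calculated. Three plates on different days.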

Data set [7] concerns the target T1, ATP-dependent RNA helicase DDX3X. Put plainly: Competitive inhibition of full length His-tagged human DDX3X expressed in Escherichia coli assessed as reduction in DDX3X helicase activity using 0.024 uM FAM-labeled double stranded RNA as substrate after 40 mins by FRET assay relative to control. The essentials: as §4
Data set [8] shares this target. As to the kind of experiment: Competitive inhibition of full length His-tagged human DDX3X expressed in Escherichia coli assessed as reduction in DDX3X helicase activity using 0.1 uM FAM-labeled double stranded RNA as substrate after 40 mins by FRET assay relative to control. A digest of the protocol:
as §4

Data set [9] shares this target. Put plainly: Competitive inhibition of human full length His-tagged DDX3X helicase activity expressed in Escherichia coli using FAM-labeled double stranded RNA as substrate at 0.1 uM after 40 mins by fluorescence assay. The essentials:
as §4

For a further data set, the system named is Huh-7. Described as §1. It is filed as cell-based. To be noted: Homo sapiens, Huh-7, 72 h. The essentials: as §2
For data set [10], the system named is West Nile virus. As to the kind of experiment: Antiviral activity against West Nile virus infected in human HuH7 cells assessed as reduction in capsid protein levels at 1 uM added at 1 hr post infection by SDS-PAGE analysis. The data set is classed as functional, organism-based. The essentials:
(§5)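 Huh7 cells were infected with WNV at MOI 0.1, with compound at 1 µM added 1 h or 3 h after infection; a no-compound infected control was run alongside. Cell lysates were run on 10% SDS-PAGE and immunoblotted with anti-capsid polyclonal antibody, then peroxidase-conjugated anti-rabbit IgG.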

Data set [11] has as its system West Nile virus. As to the kind of experiment: Antiviral activity against West Nile virus infected in human HuH7 cells assessed as reduction in genomic RNA at 1 uM added at 1 hr post viral infection by PCR analysis. The data set is classed as functional, organism-based. The essentials: (§6)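 Huh7 cells infected with WNV at MOI 0.1; compound at 1 µM added 1 h or 3 h after infection. Total RNA (200 ng) reverse-transcribed with strand-specific primers for genomic or complementary WNV RNA, then quantified by real-time PCR against plasmid standards. Detection limit 10 copies. Means with standard deviation.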

The subject of data set [12] is West Nile virus. Put plainly: Antiviral activity against West Nile virus infected in human HuH7 cells at 1 to 10 uM added after 3 hrs post infection by crystal violet staining based plaque reduction assay. The data set is classed as functional, organism-based. A digest of the protocol: (§7)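 Huh7 cells infected with WNV at MOI 0.1; compound at 1 µM and 10 µM added at various times relative to infection. Read-out by viral plaque reduction assay. Means with standard deviation.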

Data set [13] concerns West Nile virus. As to the kind of experiment: Antiviral activity against West Nile virus infected in human HuH7 cells at 1 to 10 uM added before 2 hrs post infection by crystal violet staining based plaque reduction assay. The data set is classed as functional, organism-based. A digest of the protocol: as §7
Data set [14] relates to West Nile virus. Put plainly: Antiviral activity against West Nile virus infected in African green monkey Vero cells incubated for 4 days by crystal violet staining based plaque reduction assay. It is filed as functional, organism-based. The following applies: 96 h. The essentials: (§8)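 Cell monolayers at 80–90% confluence were infected with WNV lineage 2 strain at MOI 0.1 for 1 h at 37°C with 5% CO2, then washed. DMSO vehicle or compound (final 100, 10, 1, 0.1, 0.01 μM) was added in duplicate under a 0.5% agarose overlay. Ribavirin served as reference. After methanol fixation and 0.1% crystal violet staining, PFU were expressed relative to DMSO control. IC50 was interpolated at 50% PFU; experiments were repeated at least twice.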

Data set [15] relates to West Nile virus. As to the kind of experiment: Antiviral activity against West Nile virus infected in human HuH7 cells assessed as reduction in complementary RNA at 1 uM added at 1 hr post viral infection by PCR analysis. The data set is classed as functional, organism-based. A digest of the protocol: as §6
Data set [16] has as its system West Nile virus. As to the kind of experiment: Antiviral activity against West Nile virus infected in human HuH7 cells assessed as reduction in genomic RNA at 1 uM added at 3 hrs hrs post viral infection by PCR analysis. It is filed as functional, organism-based. The essentials:
as §6

Data set [17] relates to West Nile virus. Put plainly: Antiviral activity against West Nile virus infected in human HuH7 cells assessed as reduction in capsid protein levels at 1 uM added at 3 hrs post infection by SDS-PAGE analysis. It is filed as functional, organism-based. The essentials:
as §5

In data set [18] the test system is West Nile virus. As to the kind of experiment: Antiviral activity against West Nile virus infected in human A549 cells incubated for 4 days by crystal violet staining based plaque reduction assay. The data set is classed as functional, organism-based. The following applies: A549, 96 h. A digest of the protocol: as §8
The test system of the next data set is Vero. As to the kind of experiment: Cytotoxicity against African green monkey Vero cells after 3 days by MTT assay. It is filed as cell-based. The following applies: Chlorocebus sabaeus, 72 h. A digest of the protocol:
(§9)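 Confluent monolayers were washed with PBS and treated in DMEM with DMSO alone (control) or compound at final 100, 10, 1, 0.1, 0.01 μM. Cells were incubated 3 days at 37°C, then given MTT with absorbance read at 570 nm. Cytotoxicity was taken as the OD ratio of treated to DMSO wells, and CC50 was the concentration killing 50% of uninfected cells.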

In the next data set the test system is A549. As to the kind of experiment: Cytotoxicity against human A549 cells after 3 days by MTT assay. The data set is classed as cell-based. To be noted: A549, 72 h. The essentials: as §9
Data set [19] relates to West Nile virus. As to the kind of experiment: Antiviral activity against West Nile virus. It is filed as functional, organism-based. The essentials:
as §3

This note sets out measurements from ChEMBL document CHEMBL4480403, “DDX3X Helicase Inhibitors as a New Strategy To Fight the West Nile Virus Infection” (J Med Chem, 2019).

Calls of active or inactive are those of the source. The calls are words filed in the database; no cut-off is given here. Some results are limits rather than exact numbers.

T1 sequence (O00571 2-662 limits assumed): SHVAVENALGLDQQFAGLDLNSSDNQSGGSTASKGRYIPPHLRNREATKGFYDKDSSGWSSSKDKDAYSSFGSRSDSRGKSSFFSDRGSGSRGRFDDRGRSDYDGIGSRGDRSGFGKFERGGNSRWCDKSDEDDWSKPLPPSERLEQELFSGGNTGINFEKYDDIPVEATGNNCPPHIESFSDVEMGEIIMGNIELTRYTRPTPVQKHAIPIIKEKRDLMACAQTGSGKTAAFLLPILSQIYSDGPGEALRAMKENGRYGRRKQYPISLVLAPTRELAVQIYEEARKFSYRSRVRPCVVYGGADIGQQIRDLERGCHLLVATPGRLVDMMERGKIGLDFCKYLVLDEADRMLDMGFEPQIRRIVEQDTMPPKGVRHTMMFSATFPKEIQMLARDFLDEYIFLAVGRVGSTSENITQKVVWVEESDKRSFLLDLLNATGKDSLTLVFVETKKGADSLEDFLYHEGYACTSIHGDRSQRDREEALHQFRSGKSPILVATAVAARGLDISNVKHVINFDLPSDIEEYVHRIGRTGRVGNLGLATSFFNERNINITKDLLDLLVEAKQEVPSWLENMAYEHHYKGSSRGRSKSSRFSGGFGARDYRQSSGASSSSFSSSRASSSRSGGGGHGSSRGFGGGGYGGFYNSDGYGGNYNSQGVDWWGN

By CC50 is commonly meant the concentration that lowers cell viability or growth by half. Broadly, the EC50 is the concentration at which the effect is half-maximal. The inhibition is the change of the read-out against control, counted positive when it falls. A word on the IC50: it is the concentration that gives 50% inhibition. Molecule `CCCCc1cn(-c2ccc(NC(=O)Nc3ccccc3C)cc2)nn1` gave a CC50 at 72 h in [1] greater than 200 µM. The molecule further showed an EC50 in the data set with West Nile virus [2] of 8.8 µM. In data set [3], the inhibition was 98%. In addition, the remaining at 1 h, 50 µM in data set [4] was found to be 99%. This molecule returned an IC50 in data set [5] greater than 200 µM.
In general, Papp refers to the rate of passage across a membrane or cell layer, normalised by area and donor concentration. For the molecule `CCCCc1cn(-c2cccc(S(=O)(=O)Nc3cccc4cnccc34)c2)nn1`, in data set [1], the cytotoxic concentration (CC50) at 72 h is greater than 200 µM. In the data set with West Nile virus [2], a half-maximal effect (EC50) was put at 55 µM. Moreover, the Papp in data set [6] came out at 0.68 ×10⁻⁶ cm/s. In data set [3], the inhibition is 99%. In data set [4], the remaining at 1 h, 50 µM is 98%. In addition, the IC50 in data set [5] is greater than 200 µM.
`O=[N+]([O-])c1cccc(S(=O)(=O)Nc2ccccc2O)c1` registered a CC50 at 72 h in data set [1] of 175 µM. The EC50 with West Nile virus [2] is 120 µM. In data set [6], the Papp was less than 0.1 ×10⁻⁶ cm/s. Moreover, in [3], the inhibition was 98%. The remaining at 1 h, 50 µM in data set [4] stood at 98.3%. For the same molecule, in data set [5], the IC50 was greater than 200 µM.
In data set [1], `CCCCc1cn(-c2cccc(S(=O)(=O)Nc3ccccc3O)c2)nn1` came in with a CC50 at 72 h greater than 200 µM. In the data set on West Nile virus [2], this molecule gave an EC50 of 2.3 µM. Moreover, the Papp in data set [6] amounted to 0.1 ×10⁻⁶ cm/s. The values for the ID50 in data set [7], in data set [8] and in data set [9] were 0.3 µM, 2.2 µM and 20 µM, respectively. In addition, in data set [3], the inhibition turned out to be 83%. The remaining at 1 h, 50 µM in data set [4] was 95.6%.
With `CCCCc1cn(-c2cccc(S(=O)(=O)Nc3ccccc3C(F)(F)F)c2)nn1`, the IC50 in the data set with Huh-7 is greater than 200 µM; in data set [5] it was greater than 200 µM; in the data set with Vero, greater than 200 µM; with A549, 21.3 µM. The EC50 in the data set with West Nile virus [2] turned out to be 23.1 µM; with West Nile virus [14], 12 µM; with West Nile virus [18], 3.4 µM. Besides, the result with West Nile virus [10], in the data set with West Nile virus [11], with West Nile virus [13] and in the data set on West Nile virus [15] was Active. In addition, the Papp in data set [6] was determined as 0.21 ×10⁻⁶ cm/s. Moreover, the outcome in the data set on West Nile virus [12], in the data set on West Nile virus [16] and with West Nile virus [17] was inactive. For the same molecule, in data set [3], the inhibition is 98%. In addition, the remaining at 1 h, 50 µM in data set [4] is 99%.
Molecule `NC(=O)c1ncn([C@@H]2O[C@H](CO)[C@@H](O)[C@H]2O)n1` [RIBAVIRIN] registered an IC50 in the data set with Huh-7 greater than 200 µM. Further, the EC50 in the data set on West Nile virus [19] is 71.2 µM; in the data set with West Nile virus [2] it was 90 to 95.5 µM; in the data set on West Nile virus [14] it was 95 µM; in the data set on West Nile virus [18], 46 µM.
